Results of several laboratories.
Protocols differ between the studies behind these lines.
Cell line: A549
Effect on: cell growth or viability

| Structure (SMILES) | technique | tested at | inhibition |
| --- | --- | --- | --- |
| O=C1Nc2ccc(Cl)cc2/C1=N/NC(=O)c1cc2ccccc2[nH]1 | – | 30 µM | 60.6% |
| O=C(CN1C(=O)/C(=C/c2ccc([N+](=O)[O-])cc2)SC1=S)Nc1ccccc1 | MTT | 10 µM | 24.4% |
| CN1C(=O)/C(=N\NC(=O)c2cc3ccccc3[nH]2)c2cc(F)ccc21 | – | 30 µM | 90.3% |
| Cc1ccc2c(c1)C(=NNc1nc3ccccc3n(C)c1=O)C(=O)N2 | – | 30 µM | 68.8% |
| CN1C(=O)/C(=N\NC(=O)c2cc3ccccc3[nH]2)c2cc(Br)ccc21 | – | 30 µM | 97.4% |
| COc1cccc(NC(=O)CN2C(=O)/C(=C/c3ccc(F)cc3)SC2=S)c1 | MTT | 10 µM | 22.3% |
| CN1C(=O)/C(=N\NC(=O)c2cc3ccccc3[nH]2)c2cc(Cl)ccc21 | – | 30 µM | 95.8% |
| COc1ccc2c(c1)C(=NNc1nc3ccccc3n(C)c1=O)C(=O)N2 | – | 30 µM | 85.9% |
| Cc1c(-c2cccc(C(F)(F)F)c2)sc2[nH]c(=O)n([C@H](C)c3cccc4ccccc34)c(=O)c12 | – | 10 µM | > 80% |
| COc1ccc(-c2nc(NN=C3C(=O)Nc4ccc(Cl)cc43)c3ccccc3n2)cc1OC | – | 30 µM | 10.9% |
| COc1cc(CNC(=O)CCCC/C=C/C(C)C)ccc1O | SRB | 10 µM | 0% |
| O=C(CN1C(=O)/C(=C/c2cccc(Br)c2)SC1=S)Nc1ccccc1 | MTT | 10 µM | 25.8% |
| O=C1Nc2ccc(Br)cc2/C1=N/NC(=O)c1cc2ccccc2[nH]1 | – | 30 µM | 77% |
| O=C(CN1C(=O)/C(=C/c2cccc(F)c2)SC1=S)Nc1ccccc1 | MTT | 10 µM | 26.1% |
| COc1cc2ncnc(NN=C3C(=O)Nc4ccccc43)c2cc1OC | – | 30 µM | 32.9% |
| COc1ccc2c(c1)/C(=N/NC(=O)c1cc3ccccc3[nH]1)C(=O)N2C | – | 30 µM | 97.4% |
| O=C(CN1C(=O)/C(=C/c2ccccc2Cl)SC1=S)Nc1ccccc1 | MTT | 10 µM | 20.5% |
| COc1cc2ncnc(NN=C3C(=O)Nc4ccc(C)cc43)c2cc1OC | – | 30 µM | 20.5% |
| O=C(CN1C(=O)/C(=C/c2ccc(Cl)cc2)SC1=S)Nc1ccccc1 | MTT | 10 µM | 36.7% |
| COc1cc2ncnc(NN=C3C(=O)Nc4ccc(Br)cc43)c2cc1OC | – | 10 µM | -4.3% |
